Experimental data from different studies.
Each line is one published result; the experiments were not run side by side.
Observed: cell growth or viability

With `Nc1nc2sc(CCCCCCCc3ccc(C(=O)N[C@@H](CCC(=O)O)C(=O)O)cc3)cc2c(=O)[nH]1` the IC50 was greater than 1 µM (R2/PCFT4; 96 h, pH 7.2).
`CC(C)C[C@H](NC(=O)[C@H](Cc1ccccc1)NC(=O)c1cnccn1)B(O)O` has an IC50 of 0.0071 µM (Ishikawa; ATP luminescence).
`COc1cc(-c2ncn(/C=C\C(=O)OC(C)C)n2)cc(C(F)(F)F)c1` has an IC50 of 0.083 µM (MEG-01; 72 h).
With `CCCCN(Cc1ccc(C(=O)NO)cc1)C(=O)Nc1ccccc1` the IC50 was 9.05 µM (HAL-01; ATP luminescence; 72 h).
For `Nc1ccn([C@@H]2O[C@H](CO)[C@@H](O)C2(F)F)c(=O)n1`, the IC50 was 14.4 µM (HFF-1; MTT).
`CCN(CC)CCn1cccc1/C=N/NC(=O)Nc1cc2c(Nc3ccc(F)c(Cl)c3)ncnc2cc1O[C@H]1CCOC1` gave an IC50 of 0.15 µM (PC-3; MTT; 72 h).
The IC50 of `Nc1nc2sc(CCCc3ccc(C(=O)N[C@@H](CCC(=O)O)C(=O)O)cc3)cc2c(=O)[nH]1` is reported as greater than 1 µM (R2/PCFT4; 96 h, pH 7.2).
With `C=CCNC1=C2C[C@@H](C)C[C@H](OC)[C@H](O)[C@@H](C)/C=C(\C)[C@H](OC(N)=O)[C@@H](OC)/C=C\C=C(/C)C(=O)NC(=CC1=O)C2=O` the IC50 was 1.2 µM (HUVEC; MTT).
With `CN1c2ccccc2C(=O)N2[C@H](C(=O)Nc3ccc(/C=C/C(=O)NO)cc3)Cc3c([nH]c4ccccc34)[C@@H]12` the IC50 was 7.4 µM (HUVEC).
For `Nc1nc2sc(CCCCCCCCc3ccc(C(=O)N[C@@H](CCC(=O)O)C(=O)O)cc3)cc2c(=O)[nH]1`, the IC50 was greater than 1 µM (R2/PCFT4; 96 h, pH 7.2).
With `COc1cc(Nc2nccc(-c3cnn4nc(OC)ccc34)n2)cc(C(F)(F)F)c1` the IC50 was 0.93 µM (HCC38; ATP luminescence).
With `CCOc1cc(-c2nc3ccc(C)cc3[nH]2)ccc1O` the IC50 was 32.8 µM (C26; MTT; 48 h).
`COc1cc2ncnc(Nc3ccc(F)c(Cl)c3)c2cc1NC(=O)N/N=C/c1cccn1CCN1CCN(C)CC1` gave an IC50 of 2.08 µM (PC-3; MTT; 72 h).
`CCCON(Cc1ccc(C(=O)NO)cc1)C(=O)Nc1ccccc1` gave an IC50 of 6.65 µM (HAL-01; ATP luminescence; 72 h).
With `COc1cc(/C=C/C(=O)CC(=O)/C=C/c2ccc(O)c(OC)c2)ccc1O` the IC50 was 10.3 µg/mL (HUVEC; MTT; 48 h).
The IC50 of `OCc1ccc2c(c1C#Cc1ccc(O)cc1)C(c1ccc(O)cc1)(c1ccc(O)cc1)c1cc(O)ccc1-2` is reported as greater than 50 µM (HUVEC; MTT; 48 h).
